Compound activity as filed in PubChem BioAssay.
Rows were chosen to be rich in hits. Some 2.4% of all compounds tested hit in one or more screens of this group.
Rin1-Abl PPI inh = human Rin1-Abl interaction inhibition; P00519+Q13671; TR-FRET Rin1/Abl binding, biochemical; inhibition, % at 7.35 µM; actives 0.4% (n = 360,000); AID 588664; in the data active = inhibition above about 5%, passing the limit was not always enough
TPT1 inh = inhibitors of Candida albicans tRNA 2'-phosphotransferase TPT1 | recombinant caTPT1, FP RNA substrate dephosphorylation | inhibition, % at 5 µM | actives 0.81% (n = 300,000);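 active = inhibition above the mean of all tested compounds plus 3 SD, set per screening campaign, cut at about 24% in these data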;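 note: plate controls were DMSO alone for no effect and ferristatin control at 100 nM for full effect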
Neddyl block = blocks human cullin neddylation; P61081+Q13564; TR-FRET cullin neddylation, biochemical; inhibition, % at 25 µM; actives 0.58% (n = 360,000); AID 651699; in the data active = inhibition above about 36%
Target sequence (P61081 whole entry, looked up): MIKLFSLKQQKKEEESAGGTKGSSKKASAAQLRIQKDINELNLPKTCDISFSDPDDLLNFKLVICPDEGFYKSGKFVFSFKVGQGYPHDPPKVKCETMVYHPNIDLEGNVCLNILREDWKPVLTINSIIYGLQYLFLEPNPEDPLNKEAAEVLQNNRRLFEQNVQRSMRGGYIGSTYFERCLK
Target sequence (Q13564 whole entry, looked up): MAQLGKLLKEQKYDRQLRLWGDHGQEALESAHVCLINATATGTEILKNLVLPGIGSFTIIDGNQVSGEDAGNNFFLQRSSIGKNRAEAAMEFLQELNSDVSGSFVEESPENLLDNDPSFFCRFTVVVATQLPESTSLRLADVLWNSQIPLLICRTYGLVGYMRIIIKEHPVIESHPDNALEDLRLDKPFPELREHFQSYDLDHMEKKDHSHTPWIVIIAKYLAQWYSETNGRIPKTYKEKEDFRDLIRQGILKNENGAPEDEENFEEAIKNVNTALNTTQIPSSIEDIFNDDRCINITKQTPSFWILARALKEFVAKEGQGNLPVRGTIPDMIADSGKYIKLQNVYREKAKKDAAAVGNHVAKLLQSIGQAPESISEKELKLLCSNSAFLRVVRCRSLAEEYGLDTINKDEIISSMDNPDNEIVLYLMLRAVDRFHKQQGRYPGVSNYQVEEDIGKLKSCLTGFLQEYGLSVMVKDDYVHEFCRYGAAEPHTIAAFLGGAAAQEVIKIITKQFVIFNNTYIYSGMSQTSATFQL
CSN deneddyl inh = inhibitors of human CSN-mediated cullin deneddylation; actives 0.38% (n = 360,000); Purified CSN, SCF-Nedd8-OG deneddylation, fluorescence polarization; inhibition, % at 12.5 µM; Q92905;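 active = pattern-corrected inhibition above about 35%, with an unprinted fluorescence ratio check between 0.5 and 1.5, limit read from the data, passing the limit was not always enough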;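 note: 0% = enzyme with substrate and 100% = substrate without enzyme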
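Material: purified human Csn5 enzyme expressed in HEK293T cells / Medium: Tris buffer pH 7.5, NaCl, DTT, Tween-20, trehalose, ovalbumin / Compound dosing: 12.5 µM single point / Schedule: 90 min incubation of compound, enzyme and substrate at room temperature / Signal: fluorescence polarization of the substrate / Control set: no-enzyme wells high, enzyme-with-substrate wells low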
Rpn11 inh = inhibitors of human proteasome Rpn11; inhibition, % at 20 µM; human 26S proteasome, Ub4-pepOG fluorescence polarization; 20S core pre-blocked with epoxomicin; actives 0.59% (n = 360,000);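 active = inhibition at 20 µM, scaled to each plate's controls, above about 33%, limit read from the data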
HNF4A DNA FP = change in binding of human HNF4 alpha to DNA; P41235; HNF4a-FITC DNA binding, fluorescence polarization, 1 h; activity change, % at 10 µM; actives 0.3% (n = 360,000); AID 1224865; in the data active = activity change above about 30%, passing the limit was not always enough
Starred values were filed as active, the others as inactive; x = not tested or not shown; + = active, no number.

SMILES	Rin1-Abl PPI inh	TPT1 inh	Neddyl block	CSN deneddyl inh	Rpn11 inh	HNF4A DNA FP
O=C1NC[C@H](c2ccccc2)N(CCC23CC4CC(CC(C4)C2)C3)C1=O	2	0	7	74*	0	5
Cc1cc(=O)oc2cc(OCC(=O)N3CCCC3)c(Cl)cc12	3	x	60*	0	2	1
O=C(N/N=C/c1cccc(F)c1)c1cc(-c2ccco2)nc2ccccc12	-5	3	40*	57	26	-41
Cn1c(=O)c(C(=O)CCl)c(N)n(CC2CC2)c1=O	-1	-2	1	-3	-3	0
Cc1ccc2cc(CCNC(=O)c3ccc4c(c3)OCO4)c(=O)[nH]c2c1C	3	-4	-7	7	-2	34*
O=C(COC(=O)CCc1c[nH]c(=O)[nH]1)Nc1cccc(Cl)c1	11*	2	12	-7	-10	1
Nc1ncnc2c1ncn2[C@@H]1O[C@H](COP(=O)(O)OP(=O)(O)OP(=O)(O)O)[C@@H](O)[C@H]1O	1	1	80*	-5	-3	3
O=S(=O)(O)c1cc(O)c2ccc(Nc3ccccc3)cc2c1	1	x	54*	39	22	-69
C(=C\c1ccc2ccccc2n1)/c1ccccc1	-5	-1	-4	3	5	2
NC(=O)c1cnn(-c2cc(Oc3ccccc3)ncn2)c1N	2	-2	-3	-1	-1	-5
Nc1c(C(=O)Nc2ccc(S(=O)(=O)N3CCCC3)cc2)sc2nc3ccc(OC(F)(F)F)cc3cc12	0	18	-3	15	x	43*
CN(C)c1ccc(O)c2c1CC1CC3[C@@H](N(C)C)C(=O)C(C(N)=O)=C(O)[C@]3(O)C(=O)C1=C2O (some centres not stated)	16*	-1	-10	55	-18	-33
[O-]/C(=C(\C(=S)Nc1ccccc1F)[n+]1ccccc1)c1ccc(OC(F)F)cc1	1	4	1	6	-2	75*
CN(Cc1cn(Cc2cccc(C(F)(F)F)c2)nn1)C1CN(Cc2cn(Cc3cccc(C(F)(F)F)c3)nn2)S(=O)(=O)C1 (configuration not stated)	x	x	1	-1	x	0
COCCn1c(SCC(=O)c2ccc3c(c2)OCCO3)nnc1C(C)C	-1	-1	8	84*	-1	1
O=C(O)CCn1c(-c2ccccc2)cc2ccccc21	0	0	50*	3	-6	0
O=C(CCCn1ncn2c(cc3occc32)c1=O)NCc1cccc(Cl)c1	-5	1	-13	5	1	-3
CC(=O)Oc1ccc(/C=C2/SC(=S)N(Cc3ccccc3)C2=O)cc1	3	10	-7	13	35	50*
C[C@H](c1ccccc1)N1C[C@@H](COCc2ccccc2)Oc2cc(N3CC[C@@H](N(C)C)C3)ccc2S1(=O)=O	x	x	13	0	x	11
N=c1c(C(=O)NCc2ccc(F)cc2)cc2c(=O)n3ccccc3nc2n1Cc1ccco1	-11	6	52*	14	9	3
O=S1(=O)CC(N2CCN(CC3CC3)CC2)CN1Cc1cn(Cc2ccccc2C(F)(F)F)nn1 (configuration not stated)	0	x	-2	1	0	3
CC(C)CNc1ncnc2c1ncn2[C@H]1CN(Cc2ccc(F)cc2)C[C@@H](CO)O1	2	x	5	-2	-8	2
COc1cc(/C=N/N=C/c2c[nH]c(=O)c(C#N)c2Nc2ccccc2)ccc1O	x	-2	x	x	x	x
O=C(N/N=C/c1ccc(OC(=O)c2cccc(F)c2)cc1)c1cccnc1	2	0	-10	41*	18	-3
CC1(C)Cc2cccc(OCC(=O)Nc3ccccc3C(F)(F)F)c2O1	5	1	2	4	6	40*
SMILES	Rin1-Abl PPI inh	TPT1 inh	Neddyl block	CSN deneddyl inh	Rpn11 inh	HNF4A DNA FP
CCC(=O)c1cccc2c1N=CC1=C(CC(C)(C)CC1=O)N2	6	-1	42*	0	-2	5
C#CCOCCOCCOCCNc1nc(N2CCN(C(=O)C([C@@H](C)O)n3cc([C@@H](N)CCCCN)nn3)CC2)nc(N2CCN(C(=O)[C@H](CCCN=C(N)N)n3cc(C(N)[C@@H](C)CC)nn3)CC2)n1 (some centres not stated)	-3	x	-26	16	5	61*
Cc1ccc(-c2cc(-c3n[nH]c(=S)o3)c3ccccc3n2)cc1	-4	16	49*	6	-1	1
CCOc1ccc(-c2ccc3nnc(SCC(=O)NCC4CCCO4)n3n2)cc1 (configuration not stated)	-1	3	54*	2	0	0
Oc1ccccc1/C=N/NC(=S)NC1CC2CC1C1C=CCC21 (configuration not stated)	2	-6	53*	2	12	-3
O=C(COC(=O)c1ccccc1O)Nc1cc(S(=O)(=O)N2CCCCCC2)ccc1Cl	1	x	49*	-3	-1	1
Cc1ccc(CNC(=O)c2cccc3c2C(=O)c2ccc(N4CCCCC4)cc2S3(=O)=O)cc1	-1	x	-51	31	x	38*
CC(=O)c1c(N2CCN(CCO)CC2)nc(=S)n(-c2ccccc2)c1C	2	-9	7	6	5	3
CCC(=O)NC(c1ccc(C)cc1)c1cc([N+](=O)[O-])c2cccnc2c1O (configuration not stated)	3	-1	-24	-8	37	-5
COc1cc(/C=C(\NC(C)=O)C(=O)NC(C)(C)C)ccc1OC(C)=O	3	1	-1	-5	6	3
CC(C)NC(=S)NC(c1ccccc1)(c1ccccc1)c1ccccc1	-2	3	-7	3	-1	2
CCc1nc2ccccc2c(C(=O)OCC(=O)N(CCOC)c2c(N)n(Cc3ccccc3)c(=O)[nH]c2=O)c1C	0	x	1	+	4	-1
c1cncc(-c2ccc3ncnc(NCc4cccs4)c3c2)c1	-2	x	2	-7	-4	0
COc1ccc(C=C(c2nc3ccccc3s2)c2nc3ccccc3s2)cc1O	1	19	-1	4	18	13
Cc1cccc(C)c1NC(=O)CSc1nnc(C)n1CC1CCCO1 (configuration not stated)	-1	-5	1	0	0	115*
CCc1cc(C(=O)OC)c(NC(=O)CC2Nc3cc(C)c(C)cc3NC2=O)s1 (configuration not stated)	-2	14	4	6	x	61*
O=C(CN1CCN(S(=O)(=O)c2ccc(F)c(F)c2)CC1)Nc1ccccc1C(=O)NC1CC1	2	x	16	-1	0	-1
Cc1ccc(CNc2ccc3nnc(-c4ccccc4)n3n2)cc1	0	-1	-2	38*	4	3
CCOC(=O)CSc1nc(N)c(C(=O)Nc2ccc(N(C)C)cc2)s1	-2	-1	-15	5	6	0
Cc1cc(C)cc(NC(=O)c2sc3nc4n(c(=O)c3c2C)CCC4)c1	1	-1	-49	-2	4	5
CCN(CC)c1ccc2cc(NC(=O)CCC(=O)O)c(=O)oc2c1	-3	-28	x	-16	-102	-49
